How the values were obtained:
[1] = test system: SARS-CoV-1 S pseudotyped particles; format: cell-based
[2] = test system: VSV-G protein pseudotyped particles; format: cell-based, vesicular stomatitis virus
[3] = test system: SARS-CoV-2 S pseudotyped particles; format: cell-based
SARS-CoV-2 = settings: COVID-19 patients; cited from earlier work
[4] = test system: SARS-CoV-2 BetaCoV/Germany/BavPat1/2020; format: cell-based
[5] = test system: human pneumocyte-like cells; experiment: Pneumocyte-like cell MTT viability assay; format: cell-based; settings: 10 μM, 48 h, uninfected
In short: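 Human pneumocyte-like cells derived from H9 embryonic stem cells, used on day nine of differentiation. An uninfected duplicate set received the same drug concentrations as the antiviral set. After 48 h at 37 °C, viability was read by MTT assay. Viability was expressed as a percentage of the DMSO control, in triplicate.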

[6] = test system: SARS-CoV-2 BetaCoV/Germany/BavPat1/2020; format: cell-based; settings: effect only at 10 μM, less potent than Apra S4
Vero CCL81 cells = settings: 1 μM, 18 h
Vero E6 = settings: Vero E6, conditions of the antiviral assay, 16 h
ACE2 = ACE2 immunoblot analysis in Vero E6; format: cell-based, monkey; settings: Vero E6, after 24 h
[7] = test system: SARS-CoV-2 nucleoprotein and spike protein; format: cell-based
[8] = test system: SARS-CoV-2 BetaCoV/Germany/BavPat1/2020; experiment: Time-of-addition assay in Vero CCL81, plaque assay; format: cell-based
SARS-CoV-2 USA-WA1/2020 = format: cell-based
[9] = test system: SARS-CoV-2 negative-stranded viral RNA; experiment: In vitro transcribed viral RNA replication assay, negative-stranded RNA RT-qPCR; format: cell-based
[10] = test system: ocular angiogenic disease models; settings: 0.25 mg/kg; cited from earlier work
[11] = test system: SARS-CoV-2 BetaCoV/Germany/BavPat1/2020; format: cell-based; remark: listed apart in the source
HeLa-hACE2 = settings: HeLa-hACE2, conditions of the antiviral assay, 16 h
SARS-CoV-2 dsRNA = format: cell-based

SMILES: Cc1cccc(/C=N/Nc2cc(N3CCOCC3)nc(OCCc3ccccn3)n2)c1 [Apilimod, apilimod, reference compound]
- cytotoxic effect (WST-8) (Vero E6 cells): No cytotoxic effect was observed
- viral entry of SARS-CoV-1 S pseudotyped particles (luciferase) [1]: inhibited viral entry
- VSV-G-mediated entry [2]: None of the compounds impacted
- viral entry of SARS-CoV-2 S pseudotyped particles (luciferase) [3]: inhibited viral entry

SMILES: CC(C)C(=O)OC[C@H]1O[C@@H](n2ccc(NO)nc2=O)[C@H](O)[C@@H]1O [molnupiravir]
- reduction of the rate of hospitalizations and death (SARS-CoV-2): 30%

SMILES: CCC(CC)COC(=O)[C@H](C)N[P@](=O)(OC[C@H]1O[C@@](C#N)(c2ccc3c(N)ncnn23)[C@H](O)[C@@H]1O)Oc1ccccc1 [remdesivir, reference compound]
- SARS-CoV-2 multicycle growth [4]: less potent
- cytotoxicity in pneumocyte-like cells [5]: No cytotoxicity

SMILES: CC1(C)C(N(O)C(=O)Nc2ccc(Cl)cc2)N(c2ccc(Cl)cc2)C(=O)N1CC(=O)N/N=C/C=C/c1ccc([N+](=O)[O-])o1 (stereo not drawn) [Eeyarestatin I, eeyarestatin I]
- SARS-CoV-2 growth [6]: inhibited SARS-CoV-2 in a dose-dependent manner

SMILES: CC[C@H](C)[C@H]1C(=O)N2CCC[C@H]2C(=O)O[C@H](C(C)(C)C)C[C@@H](C)C[C@H](O)[C@H](C)C2=N[C@@H](CCC(=O)N[C@@H](Cc3ccc(OC)cc3)C(=O)N(C)[C@@H](C)C(=O)N1C)CS2 [Apra S4, apratoxin S4]
- cytotoxic effects (CellTiter-Glo) (Vero CCL81 cells): not due to cytotoxic effects
- cytotoxicity (Vero E6): Cytotoxicity was not observed
- SARS-CoV-2 multicycle growth [4]: strongly reduced
- virus titers ([4]; […], below limit of detection): < 100 PFU/mL
- cytotoxicity in pneumocyte-like cells [5]: No cytotoxicity
- concentration giving decreased ACE2 protein levels (ACE2): ≥ 1 µM
- nucleoprotein signal intensity in infected cells [7]: increased
- number of infected cells (N or S positive) [7]: significantly reduced number of infected cells
- spike protein staining intensity in infected cells [7]: significantly reduced
- viral protein expression at the cell surface (nucleoprotein and spike) [7]: inhibitory effect of Apra S4 was even more pronounced
- antiviral activity by time of addition [8]: did not lose its antiviral activity even if added 2 h after infection
- cytotoxic effect (WST-8) (Vero E6 cells): No cytotoxic effect was observed
- viral replication in human pneumocyte-like cells (SARS-CoV-2 USA-WA1/2020): significantly decreased viral replication
- negative-strand viral RNA [9]: reduced the negative-strand RNA
- efficacy in ocular angiogenic disease models in vivo [10]: exquisite efficacy
- toxicity in ocular angiogenic disease models in vivo [10]: without toxicity or histological abnormalities
- viral entry of SARS-CoV-1 S pseudotyped particles (luciferase) [1]: slightly enhanced infection
- reduction in infectious virus titers in the supernatant [11]: more than 100 fold
- VSV-G-mediated entry [2]: None of the compounds impacted
- cytotoxicity (HeLa-hACE2): Cytotoxicity was not observed
- dsRNA intermediates in infected cells (SARS-CoV-2 dsRNA): strongly reduced
- viral entry of SARS-CoV-2 S pseudotyped particles (luciferase) [3]: slightly enhanced infection

From paper PMC9260726 (ACS Infectious Diseases, 2022)
